The target in data set [1] is T1, Broad substrate specificity ATP-binding cassette transporter ABCG2 (Homo sapiens, UniProt Q9UNQ0).
T1 sequence (Q9UNQ0 whole entry): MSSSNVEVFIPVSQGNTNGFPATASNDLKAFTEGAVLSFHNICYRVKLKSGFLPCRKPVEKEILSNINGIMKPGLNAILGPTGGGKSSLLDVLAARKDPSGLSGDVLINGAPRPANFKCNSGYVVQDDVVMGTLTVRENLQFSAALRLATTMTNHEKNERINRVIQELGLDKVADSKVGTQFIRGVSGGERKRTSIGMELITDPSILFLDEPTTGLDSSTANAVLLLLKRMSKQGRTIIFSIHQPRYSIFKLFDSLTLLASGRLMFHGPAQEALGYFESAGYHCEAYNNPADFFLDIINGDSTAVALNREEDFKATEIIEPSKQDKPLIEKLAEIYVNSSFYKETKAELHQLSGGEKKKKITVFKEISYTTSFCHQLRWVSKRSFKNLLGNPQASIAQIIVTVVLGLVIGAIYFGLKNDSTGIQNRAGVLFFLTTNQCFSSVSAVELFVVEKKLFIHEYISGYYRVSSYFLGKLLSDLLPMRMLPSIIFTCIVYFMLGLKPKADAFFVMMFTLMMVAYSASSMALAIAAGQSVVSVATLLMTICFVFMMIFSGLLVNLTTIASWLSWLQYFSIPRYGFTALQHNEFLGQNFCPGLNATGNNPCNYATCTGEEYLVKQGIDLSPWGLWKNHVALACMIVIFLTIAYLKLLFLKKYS
The data set is described as follows: Inhibition of BCRP in human MCF7/MX cells assessed as Hoechst 33342 accumulation preincubated for 30 mins by Fluorometry. It is filed as cell-based. Summed up:
(§1)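 Cells washed three times in Krebs-HEPES buffer, about 20,000 per well, preincubated with test compound at varied concentrations for 30 min at 37 °C, 5% CO2. Hoechst 33342 then added (final 1 µM). Fluorescence (ex 355, em 460 nm) read every 60 s up to 120 min at 37 °C. KHB background subtracted, 100–109 min mean plotted, four-parameter logistic fit; ≥3 independent experiments.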

Data set [2] has as its target T1, Broad substrate specificity ATP-binding cassette transporter ABCG2. The data set is described as follows: Inhibition of human BCRP expressed in MDCK2 cells assessed as Hoechst 33342 accumulation preincubated for 30 mins by fluorimetry. It is filed as cell-based, MDCK-II. Summed up:
as §1

Data set [3] deals with MCF7/MX. The data set is described as follows: Potentiation of mitoxantrone anticancer activity against human MCF7/MX cells at 3 uM after 72 hrs by MTT assay. It is filed as functional, cell-based. A digest of the protocol: (§2)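 Cells seeded (1250/well MDCK, 10,000/well MCF-7) and left 6 h at 37 °C, 5% CO2. Mitoxantrone or SN-38 dose range added with or without three concentrations of modulator, then 72 h incubation. MTT added for 1 h, cells lysed in DMSO, absorbance read at 544 nm minus 710 nm. EC50 derived; parental cells as controls; three independent experiments.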

For data set [4], the target named is ATP-dependent translocase ABCB1 (Homo sapiens, UniProt P08183). The data set is described as follows: Inhibition of MDR1 in human A2780adr cells assessed as calcein AM accumulation at 10 uM by fluorimetry. It is filed as cell-based. The following applies: a2780 adr. Summed up:
(§3)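 Calcein AM accumulation in A2780adr (P-gp) or 2008 MRP1 cells. Cells washed in Krebs-HEPES buffer, about 30,000 per well, preincubated 30 min with compound at 10 µM final. Calcein AM then added. Fluorescence (ex 485, em 520 nm) read every 60 s up to 90 min at 37 °C. Expressed as percent of vehicle control; n = 3.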

The test system of data set [5] is MCF7/MX. The data set is described as follows: Potentiation of mitoxantrone anticancer activity against human MCF7/MX cells at 5 uM after 72 hrs by MTT assay. It is filed as functional, cell-based. Summed up: as §2
Data set [6] deals with MCF7/MX. The data set is described as follows: Potentiation of mitoxantrone anticancer activity against human MCF7/MX cells at 1 uM after 72 hrs by MTT assay. The format is functional, cell-based. A digest of the protocol:
as §2

Data set [7] addresses Multidrug resistance-associated protein 1 (Homo sapiens, UniProt P33527). The data set is described as follows: Inhibition of MRP1 overexpressed in human 2008 MRP1 cells assessed as calcein AM accumulation at 10 uM by fluorimetry. It is filed as cell-based. The following applies: human, 2008, 10 µM. Summed up: as §3
The next data set relates to MDCK-II. The data set is described as follows: Potentiation of SN-38 anticancer activity against MDCK2 cells expressing human BCRP after 72 hrs by MTT assay. The format is functional, cell-based. The following applies: Canis lupus familiaris. A digest of the protocol:
as §2

These results are taken from ChEMBL document CHEMBL1933063, “Investigation of chalcones and benzochalcones as inhibitors of breast cancer resistance protein” (Bioorg Med Chem, 2012).

SMILES strings stand for the structures. Calls of active or inactive are those of the source. The calls are words filed in the database; no cut-off is given here.

Multidrug resistance-associated protein 1, sequence (P33527 whole entry): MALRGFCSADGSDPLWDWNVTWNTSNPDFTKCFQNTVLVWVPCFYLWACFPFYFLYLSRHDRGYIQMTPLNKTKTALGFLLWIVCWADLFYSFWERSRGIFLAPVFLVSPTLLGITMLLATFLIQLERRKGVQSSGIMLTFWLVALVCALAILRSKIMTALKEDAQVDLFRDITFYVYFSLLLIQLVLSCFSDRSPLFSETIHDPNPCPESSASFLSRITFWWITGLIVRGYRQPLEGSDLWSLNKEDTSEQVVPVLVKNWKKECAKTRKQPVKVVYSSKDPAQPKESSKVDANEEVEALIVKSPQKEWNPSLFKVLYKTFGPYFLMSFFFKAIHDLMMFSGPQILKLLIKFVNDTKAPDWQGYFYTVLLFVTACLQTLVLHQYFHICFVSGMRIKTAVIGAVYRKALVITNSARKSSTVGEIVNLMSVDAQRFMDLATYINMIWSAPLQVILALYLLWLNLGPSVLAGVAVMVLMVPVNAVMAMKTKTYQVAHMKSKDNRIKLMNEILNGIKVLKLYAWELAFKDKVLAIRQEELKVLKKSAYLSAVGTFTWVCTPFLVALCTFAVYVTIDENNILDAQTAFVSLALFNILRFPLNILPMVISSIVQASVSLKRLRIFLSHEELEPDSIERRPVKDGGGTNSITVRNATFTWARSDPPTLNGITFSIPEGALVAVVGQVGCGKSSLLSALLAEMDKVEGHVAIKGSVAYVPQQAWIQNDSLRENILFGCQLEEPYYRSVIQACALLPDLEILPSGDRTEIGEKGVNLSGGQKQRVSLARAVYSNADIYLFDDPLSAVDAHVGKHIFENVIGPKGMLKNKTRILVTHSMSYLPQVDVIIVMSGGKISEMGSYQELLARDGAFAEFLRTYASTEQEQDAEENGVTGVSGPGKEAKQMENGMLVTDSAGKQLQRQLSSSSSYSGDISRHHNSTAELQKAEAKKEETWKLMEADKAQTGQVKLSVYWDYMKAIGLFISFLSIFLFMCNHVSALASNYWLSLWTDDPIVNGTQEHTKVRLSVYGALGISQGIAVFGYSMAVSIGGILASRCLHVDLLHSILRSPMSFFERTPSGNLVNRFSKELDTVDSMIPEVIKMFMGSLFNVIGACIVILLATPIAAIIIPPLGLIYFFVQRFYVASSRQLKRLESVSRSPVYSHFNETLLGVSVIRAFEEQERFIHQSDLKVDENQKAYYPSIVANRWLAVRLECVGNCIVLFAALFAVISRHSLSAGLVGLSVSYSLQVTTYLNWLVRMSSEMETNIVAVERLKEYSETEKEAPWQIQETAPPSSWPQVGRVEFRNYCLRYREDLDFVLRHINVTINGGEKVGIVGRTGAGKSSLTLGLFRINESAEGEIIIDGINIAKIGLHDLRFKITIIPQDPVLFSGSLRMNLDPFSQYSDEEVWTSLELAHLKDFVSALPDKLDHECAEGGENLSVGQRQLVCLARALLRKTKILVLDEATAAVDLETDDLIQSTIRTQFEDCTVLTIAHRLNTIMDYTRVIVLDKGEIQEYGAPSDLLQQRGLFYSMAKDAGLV
ATP-dependent translocase ABCB1, sequence (P08183 whole entry): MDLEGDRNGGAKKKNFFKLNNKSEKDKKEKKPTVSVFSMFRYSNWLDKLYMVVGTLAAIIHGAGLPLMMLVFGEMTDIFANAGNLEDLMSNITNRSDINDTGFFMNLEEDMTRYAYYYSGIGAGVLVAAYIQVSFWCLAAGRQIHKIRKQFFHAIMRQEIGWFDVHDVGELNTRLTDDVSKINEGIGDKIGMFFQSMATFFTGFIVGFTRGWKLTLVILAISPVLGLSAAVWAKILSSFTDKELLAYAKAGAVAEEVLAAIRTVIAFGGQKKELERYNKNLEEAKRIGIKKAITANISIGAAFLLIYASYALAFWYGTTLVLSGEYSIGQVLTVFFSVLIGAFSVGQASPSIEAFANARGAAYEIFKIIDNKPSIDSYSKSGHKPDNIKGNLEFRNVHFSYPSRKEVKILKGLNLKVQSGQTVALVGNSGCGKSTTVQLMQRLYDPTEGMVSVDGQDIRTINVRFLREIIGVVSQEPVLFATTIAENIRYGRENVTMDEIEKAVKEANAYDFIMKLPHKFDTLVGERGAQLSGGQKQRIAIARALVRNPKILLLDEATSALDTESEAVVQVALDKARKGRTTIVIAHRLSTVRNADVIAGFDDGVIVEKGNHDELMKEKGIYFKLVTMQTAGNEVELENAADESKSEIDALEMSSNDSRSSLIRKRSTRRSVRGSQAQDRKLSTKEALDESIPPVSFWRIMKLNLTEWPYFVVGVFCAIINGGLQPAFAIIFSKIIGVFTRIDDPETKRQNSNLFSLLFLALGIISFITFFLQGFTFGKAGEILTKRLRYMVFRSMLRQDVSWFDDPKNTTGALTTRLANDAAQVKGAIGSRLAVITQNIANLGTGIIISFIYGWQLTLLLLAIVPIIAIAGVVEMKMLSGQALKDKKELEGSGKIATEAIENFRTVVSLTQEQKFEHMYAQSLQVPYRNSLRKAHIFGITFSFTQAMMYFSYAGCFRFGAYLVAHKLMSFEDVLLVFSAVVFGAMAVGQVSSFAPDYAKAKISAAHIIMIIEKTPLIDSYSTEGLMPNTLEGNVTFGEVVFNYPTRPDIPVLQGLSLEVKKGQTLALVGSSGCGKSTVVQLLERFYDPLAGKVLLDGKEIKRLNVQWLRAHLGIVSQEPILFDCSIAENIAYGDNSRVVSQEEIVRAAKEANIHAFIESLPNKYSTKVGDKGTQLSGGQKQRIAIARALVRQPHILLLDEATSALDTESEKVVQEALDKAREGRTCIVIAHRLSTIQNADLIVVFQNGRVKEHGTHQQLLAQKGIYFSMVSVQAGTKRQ

In the case of `COc1cc(O)c(C(=O)/C=C/c2ccc(OC)c(OC)c2)c(OC)c1`, the IC50 in data set [1] (read-out: IC50) is 750 nM; in data set [2] (read-out: IC50) it was 530 nM. Besides, the outcome in the data set on MCF7/MX [3], in the data set with MCF7/MX [5] and in the data set on MCF7/MX [6] was Active. The “inhibition (INH)” value was “Active” in data set [4] and “Not Active” in data set [7].

For `COc1ccc(/C=C/C(=O)c2c(O)ccc3ccccc23)cc1OC`, the Activity result in the data set with MDCK-II is “Dose-dependent effect”. Moreover, the IC50 in data set [1] (read-out: IC50) was 1840 nM; in data set [2] (read-out: IC50), 720 nM. In addition, the “inhibition (INH)” value in data set [4] was “Active”; in data set [7], “Not Active”.

For `O=C(/C=C/c1ccccc1Cl)c1ccccc1`, the IC50 result in data set [1] (mcf7/mx) and in data set [2] (mdck-ii) was “Not Active” in each case. In addition, the results for the “inhibition (INH)” value in data set [4] and in data set [7] were “Active” and “Not Active”, respectively.

For the molecule `COc1ccc(C(=O)/C=C/c2ccc(Cl)cc2)c(OC)c1`, the IC50 in data set [1] (read-out: IC50) came out at 3090 nM; in data set [2] (read-out: IC50) it was 1130 nM. For the same molecule, the “inhibition (INH)” value in data set [4] was “Active”; in data set [7], “Not Active”.

As for `COc1ccc(/C=C/C(=O)c2ccc3ccccc3c2O)cc1OC`, the results for the IC50 in data set [1] (read-out: IC50) and in data set [2] (read-out: IC50) were 2500 nM and 1950 nM, respectively. The results for the “inhibition (INH)” value in data set [4] and in data set [7] were “Active” and “Not Active”, respectively.

For `COc1ccc(C(=O)/C=C/c2ccccc2)c(O)c1`, the values for the IC50 in data set [1] (read-out: IC50) and in data set [2] (read-out: IC50) were 31000 nM and 30900 nM, respectively. For the same molecule, the “inhibition (INH)” value in data set [4] is recorded as “Active”; in data set [7] it was “Not Active”.

With `COc1ccc(C(=O)/C=C/c2ccc(Cl)c(Cl)c2)c(O)c1`, the IC50 entry in data set [1] (mcf7/mx) and in data set [2] (mdck-ii) was “Not Active” each time. In addition, the “inhibition (INH)” value in data set [4] is listed as “Active”; in data set [7], “Not Active”.

For `COc1ccc(/C=C/C(=O)c2ccc(O)cc2O)cc1`, the IC50 in data set [1] (read-out: IC50) stood at 33300 nM; in data set [2] (read-out: IC50) it was 12000 nM. For the same molecule, the “inhibition (INH)” value in data set [4] was “Active”; in data set [7] it was “Not Active”.

With `COc1ccc(/C=C/C(=O)c2c(O)ccc3ccccc23)cc1`, the IC50 in data set [1] (read-out: IC50) worked out at 3810 nM; in data set [2] (read-out: IC50), 2890 nM. The “inhibition (INH)” value in data set [4] is listed as “Active”; in data set [7], “Not Active”.
